Reference: ChEMBL document CHEMBL4732088, “Identification and optimization of piperlongumine analogues as potential antioxidant and anti-inflammatory agents via activation of Nrf2” (Eur J Med Chem, 2021)
The source made the active and inactive calls. No cut-off for these calls is given here.

Tests used:
[1] = molecular target: T1, Nuclear factor erythroid 2-related factor 2 (Mus musculus) (UniProt Q60795); test: Activation of Nrf2 in mouse BV2 cells assessed as decrease in LPS-induced NO production pretreated with compound followed by LPS stimulation after 18 hrs by Griess reagent based assay; assay type: cell-based; settings: BV-2, filed as activator, dose 5-20 µM
T1 sequence (whole entry): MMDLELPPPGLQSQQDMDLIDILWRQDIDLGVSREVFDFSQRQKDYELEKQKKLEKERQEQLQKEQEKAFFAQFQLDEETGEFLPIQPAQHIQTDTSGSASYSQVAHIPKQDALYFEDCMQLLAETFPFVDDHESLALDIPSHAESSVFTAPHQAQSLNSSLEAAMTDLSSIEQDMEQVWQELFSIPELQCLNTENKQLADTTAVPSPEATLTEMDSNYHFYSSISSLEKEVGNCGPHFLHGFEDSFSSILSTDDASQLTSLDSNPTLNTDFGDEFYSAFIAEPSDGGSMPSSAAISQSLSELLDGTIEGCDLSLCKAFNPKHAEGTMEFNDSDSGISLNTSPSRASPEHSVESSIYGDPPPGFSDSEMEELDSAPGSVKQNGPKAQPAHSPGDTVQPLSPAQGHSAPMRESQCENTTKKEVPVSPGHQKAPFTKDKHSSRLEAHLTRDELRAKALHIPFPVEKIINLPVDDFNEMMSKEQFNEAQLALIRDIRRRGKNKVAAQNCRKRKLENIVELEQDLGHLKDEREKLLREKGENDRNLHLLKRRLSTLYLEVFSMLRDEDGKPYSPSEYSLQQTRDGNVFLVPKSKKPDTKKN
Outline: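 BV2 microglia pretreated with compound, then LPS (1µg/mL) for 18 h; NO in medium measured by Griess method; mean ± SD, n = 3.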

PC-12 [2] = test: Neuroprotective activity against 6-OHDA-induced cell damage in rat PC12 cells preincubated for 24 hrs followed by 6-OHDA treatment by MTT assay; assay type: functional, cell-based; settings: dose 5-20 µM
Outline: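 PC12 cells pretreated 24 h with compound (5, 10, 20 μM), then H₂O₂ (200 μM) or 6-OHDA (150 μM); viability by MTT; mean ± SD, three independent experiments.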

PC-12 [3] = test: Protection against H2O2-induced oxidative damage in rat PC12 cells assessed as intracellular ROS level by measuring mean fluorescence intensity at 5 uM pretreated with compound followed by H2O2 stimulation by DCFH-DA staining based flow cytometry (reference value: 233032.55); assay type: functional
PC-12 [4] = test: Protection against 6-OHDA-induced oxidative damage in rat PC12 cells assessed as intracellular ROS level by measuring mean fluorescence intensity at 20 uM pretreated with compound followed by 6-OHDA stimulation by DCFH-DA staining based flow cytometry (reference value: 26327.34); assay type: functional
PC-12 [5] = test: Protection against 6-OHDA-induced mitochondrial dysfunction in rat PC12 cells assessed as change in mitochondrial membrane potential at 10 uM pretreated with compound followed by 6-OHDA addition by JC-1 staining based flow cytometry (reference value: 73.2 %); assay type: functional
Outline: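 Mitochondrial membrane potential in PC12 cells pretreated with compound (5, 10, 20 μM), then exposed to H₂O₂ (200 μM) or 6-OHDA (150 μM). JC-1 staining, red-to-green fluorescence shift read by flow cytometry. Mean ± SD, n = 3.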

PC-12 [6] = test: Protection against H2O2-induced apoptosis in rat PC12 cells assessed as viable cells at 5 uM incubated for 24 hrs by annexin V FITC/propidium iodide staining based flow cytometry (reference value: 79.3 %); assay type: functional; settings: read-out: Activity
PC-12 [7] = test: Protection against H2O2-induced apoptosis in rat PC12 cells assessed as early apoptotic cells at 5 uM incubated for 24 hrs by annexin V FITC/propidium iodide staining based flow cytometry (reference value: 3.9 %); assay type: functional
PC-12 [8] = test: Protection against H2O2-induced apoptosis in rat PC12 cells assessed as late apoptotic cells at 5 uM incubated for 24 hrs by annexin V FITC/propidium iodide staining based flow cytometry (reference value: 16.2 %); assay type: functional
PC-12 [9] = test: Protection against H2O2-induced apoptosis in rat PC12 cells assessed as viable cells at 10 uM incubated for 24 hrs by annexin V FITC/propidium iodide staining based flow cytometry (reference value: 79.3 %); assay type: functional; settings: read-out: Activity
PC-12 [10] = test: Protection against 6-OHDA-induced apoptosis in rat PC12 cells assessed as viable cells at 5 uM incubated for 24 hrs by annexin V FITC/propidium iodide staining based flow cytometry (reference value: 72.0 %); assay type: functional; settings: read-out: Activity
[11] = molecular target: T2, Nuclear factor erythroid 2-related factor 2 (Rattus norvegicus) (UniProt O54968); test: Activation of Nrf2 in rat PC12 cells assessed as increase in HO-1 protein level at 20 uM after 12 hrs by Western blot analysis; assay type: cell-based; settings: PC-12, filed as activator
T2 sequence (whole entry): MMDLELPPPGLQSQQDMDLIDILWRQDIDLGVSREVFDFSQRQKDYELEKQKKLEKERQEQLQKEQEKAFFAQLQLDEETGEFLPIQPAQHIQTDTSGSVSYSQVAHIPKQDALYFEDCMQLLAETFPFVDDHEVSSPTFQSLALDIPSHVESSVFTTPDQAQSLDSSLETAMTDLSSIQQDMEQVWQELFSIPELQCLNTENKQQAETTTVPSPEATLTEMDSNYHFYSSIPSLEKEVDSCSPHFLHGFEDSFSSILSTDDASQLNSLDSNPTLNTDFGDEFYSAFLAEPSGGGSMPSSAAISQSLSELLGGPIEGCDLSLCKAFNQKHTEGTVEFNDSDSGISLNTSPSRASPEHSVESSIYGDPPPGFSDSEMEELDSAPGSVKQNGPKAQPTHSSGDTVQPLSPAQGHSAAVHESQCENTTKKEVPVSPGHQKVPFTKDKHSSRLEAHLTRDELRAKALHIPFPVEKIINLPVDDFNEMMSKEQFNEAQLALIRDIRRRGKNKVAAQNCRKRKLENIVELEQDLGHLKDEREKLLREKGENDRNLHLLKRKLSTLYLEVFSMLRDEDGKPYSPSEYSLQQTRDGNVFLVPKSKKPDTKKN

[12] = molecular target: T2, Nuclear factor erythroid 2-related factor 2 (Rattus norvegicus); test: Activation of Nrf2 in rat PC12 cells assessed as increase in NQO1 protein level at 20 uM after 24 hrs by Western blot analysis; assay type: cell-based; settings: PC-12, filed as activator
PC-12 [13] = test: Neuroprotective activity against 6-OHDA-induced cell death in rat PC12 cells assessed as cell viability at 20 uM preincubated for 30 mins in presence of brusatol […] and measured after 24 hrs by MTT assay; assay type: functional, cell-based; settings: time 24.5 hrs
[14] = molecular target: T1, Nuclear factor erythroid 2-related factor 2 (Mus musculus); test: Activation of Nrf2 in mouse BV2 cells assessed as upregulation of TrxR1 protein expression after 24 hrs by Western blot analysis; assay type: cell-based; settings: BV-2, filed as activator, dose 5-20 µM
Outline: (§1)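 BV2 microglia exposed to compound for 24 h over a concentration series; Nrf2, NQO1, HO-1, TrxR1, GCLM and GCLC protein levels read by Western blot.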

[15] = molecular target: T1, Nuclear factor erythroid 2-related factor 2 (Mus musculus); test: Activation of Nrf2 in mouse BV2 cells assessed as upregulation of HO-1 protein expression after 24 hrs by Western blot analysis; assay type: cell-based; settings: BV-2, filed as activator, dose 5-20 µM; outline: as §1
[16] = Effective permeability of compound by PAMPA-BBB assay; assay type: ADME; settings: read-out: Peff
PC-12 [17] = test: Neuroprotective activity against 6-OHDA-induced apoptosis in rat PC12 cells assessed as reduction in apoptotic nuclei at 5 to 20 uM pretreated with compound followed by Hoechst 33342 staining based fluorescence microscopy analysis; settings: dose 5-20 µM

For CCN(C)C(=O)N1CCN(C(=O)/C=C/c2ccc(F)cc2)C1=O, the Activity [1] was “Dose-dependent effect”, the Activity (PC-12 [2]) was “Dose-dependent effect” and the Flu intensity (PC-12 [3]) was 205329.36. It also gave a Flu intensity (PC-12 [4]) of 9730, an Activity (PC-12 [5]) of 83.6% and a viability at 5 µM (PC-12 [6]) of 84.1%. For the same compound, the Activity (PC-12 [7]) was 5.1%, the Activity (PC-12 [8]) was 9.9% and the viability at 10 µM (PC-12 [9]) was 92.4%. The viability at 5 µM (PC-12 [10]) was 81.5%, the Activity [11] was “Active” and the Activity [12] was “Active”. The Activity (PC-12 [13]) was “inactive”, the Activity [14] was “Dose-dependent effect” and the Activity [15] was “Dose-dependent effect”. The Papp [16] was 6.78 ×10⁻⁶ cm/s and the Activity (PC-12 [17]) was “Active”.
